Source: PubChem BioAssay
Compounds with a hit are over-represented: about 2.1% of the library has one in this group of screens.
APJ ag – activates the human apelin receptor APJ; activation, % at 20 µM; CHO-K1 APJ PathHunter beta-arrestin, luminescence; 0% DMSO wells, 100% apelin; AID 2520; P35414; hit rate 0.11% among 330,000;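 active means activation more than six SD over the plate average, tested at 20 µM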;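 further: 0% = DMSO alone and 100% = apelin-13 at 10 nM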
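Test system – PathHunter CHO-K1 APJ (AGTRL-1) beta-arrestin reporter cells · Input – 1000 cells/well · Compound – single test compound dose, 20 µM final, 1% DMSO · Times – compound stimulation 90 min at 25 °C, detection 60 min · Technique – beta-gal luminescence · Read-out basis – APJ–arrestin association signal · Control set – negative DMSO alone, positive Apelin-13 at 10 nM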
HTR2A ag – agonists of mouse serotonin 5-HT2A receptor (HTR2A). hit rate 0.66% among 360,000. CHO-K1 mHTR2A beta-arrestin complementation, luminescence; percent of 30 µM serotonin response. activation, % at 7.6 µM. P35363;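 active means activation above a run cutoff, the mean activation of all tested compounds plus 3 SD, cut at about 14% in these data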;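 further: 0% = plate median of compound wells and 100% = 30 µM serotonin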
EBI2 block – antagonists of human EBI2 receptor; P32249; EBI2 beta-arrestin recruitment, luminescence, 7a,25-OHC stimulated; inhibition, % at 5 µM; hit rate 0.81% among 360,000; AID 651636; in the data active means inhibition above about 38%;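 further: enzyme fragment complementation signal reports receptor beta-arrestin coupling in cells; 0% = agonist plus DMSO wells and 100% = wells without agonist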
CXCR6 inh – inhibitors of human CXCR6 receptor; CHO-K1 PathHunter CXCR6 beta-arrestin, luminescence; inhibition, % at 20 µM; hit rate 0.36% among 360,000; in the data active means inhibition above about 34%, passing the limit was not always enough;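 further: antagonist mode with CXCL16 agonist at 10 nM final; 0% = 10 nM CXCL16 with DMSO and 100% = unstimulated wells without agonist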
Target sequence (O00574 whole entry, looked up): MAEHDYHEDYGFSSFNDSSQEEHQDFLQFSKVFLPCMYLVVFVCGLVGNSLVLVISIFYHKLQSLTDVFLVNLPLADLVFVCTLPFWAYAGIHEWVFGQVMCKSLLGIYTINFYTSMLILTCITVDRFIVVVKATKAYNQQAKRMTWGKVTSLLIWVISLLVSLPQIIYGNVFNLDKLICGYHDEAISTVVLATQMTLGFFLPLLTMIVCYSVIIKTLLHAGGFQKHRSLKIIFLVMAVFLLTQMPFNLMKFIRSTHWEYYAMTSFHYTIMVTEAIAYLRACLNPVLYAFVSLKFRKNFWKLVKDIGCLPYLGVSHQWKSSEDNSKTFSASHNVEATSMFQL
CCR6 antag – antagonists of human CCR6 receptor. inhibition, % at 20 µM. AID 493098. CHO-K1 CCR6 PathHunter beta-arrestin, luminescence, CCL20-stimulated. hit rate 0.49% among 340,000;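 active means compounds whose inhibition of the agonist-driven luminescence signal at 20 µM reaches about 50%, limit read from the data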;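 further: cells stimulated with CCL20 at 14 nM final; plate controls were DMSO with CCL20 for no effect and DMSO without agonist for full effect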
APJ antag – blocks the human apelin receptor APJ | CHO-K1 APJ beta-arrestin complementation, luminescence | inhibition, % at 20 µM | hit rate 0.32% among 330,000 | AID 2521;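 active means inhibition above about 40% at 20 µM, limit read from the data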;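 further: cells challenged with 10 nM apelin-13 agonist together with compound; plate controls were apelin-13 plus DMSO wells for no effect and DMSO wells lacking apelin-13 for full effect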
The depositor's hits bear a star.

How did COc1ccc(NC(=O)C2Cc3c(-c4ccc5c(c4)OCO5)ccnc3O2)cc1OC (stereo not drawn) do in these assays?
HTR2A ag: 2.6; EBI2 block: -9.5; CXCR6 inh: -3.9

What do the screens show for `CCC1=NN(C(=O)c2ccc(Cl)cc2)C(O)(c2ccc(C)cc2)C1` (stereo not drawn)?
APJ ag: 0.8; HTR2A ag: -6.9; EBI2 block: -4.3; CXCR6 inh: 34.4; CCR6 antag: 64.3*; APJ antag: 28.8

How did CCCCOC(=O)CSc1nc(N)c(C#N)c(-c2ccc(OCC)cc2)c1C#N do in these assays?
APJ ag: -0.5; HTR2A ag: 4.6; EBI2 block: 21.2; CXCR6 inh: 7.8; CCR6 antag: 8.5; APJ antag: 3.2

How did C#CCOCCOCCOCCNc1nc(N2CCN(C(=O)CCCCCCCCCCNC(=O)[C@H]([C@@H](C)CC)n3cc(CCCCN=C(N)N)nn3)CC2)nc(N2CCN(C(=O)CCCCCCCCCCNC(=O)[C@H]([C@@H](C)CC)n3cc(CCCCN=C(N)N)nn3)CC2)n1 do in these assays?
APJ ag: 70.8*; APJ antag: 26.6

How did O=C(NCc1ccco1)c1ccc2sc([C@@H]3O[C@H](CO)[C@@H](O)[C@H]3O)nc2c1 do in these assays?
HTR2A ag: 6.2; EBI2 block: 11.7; CXCR6 inh: 1.3

What do the screens show for `C#CCOCCOCCOCCNc1nc(N2CCN(C(=O)CCCCCCCCCCNC(=O)[C@H]([C@@H](C)CC)n3cc(CCCCN=C(N)N)nn3)CC2)nc(N2CCN(C(=O)CCCCCCCCCCNC(=O)[C@H](CO)n3cc(CCCCCN)nn3)CC2)n1`?
APJ ag: 3.0; HTR2A ag: 2.1; EBI2 block: -1.0; CXCR6 inh: 61.3*; CCR6 antag: -26.7; APJ antag: 13.7

How did O=C(O)c1cc(O)c2c(c1)C(=O)c1cccc(O)c1C2=O do in these assays?
APJ ag: 12.9; HTR2A ag: 3.1; EBI2 block: 5.2; CXCR6 inh: 48.4*; CCR6 antag: 78.9*; APJ antag: -1.5

What do the screens show for `Cc1ccc(NC(=O)c2cc(N3C(=O)CCC3=O)ccc2N2CCOCC2)cc1`?
APJ ag: -1.5; HTR2A ag: 5.0; EBI2 block: -3.4; CXCR6 inh: 2.9; CCR6 antag: 12.8; APJ antag: -3.6

How did CCOC(=O)c1sc(-c2ccccc2)cc1N do in these assays?
APJ ag: -1.3; HTR2A ag: -3.7; EBI2 block: 22.2; CXCR6 inh: -4.1; CCR6 antag: 14.3; APJ antag: 11.9

How did COCCNC(=O)/C(C#N)=C/c1ccc(N2CCOCC2)o1 do in these assays?
APJ ag: -0.3; HTR2A ag: -3.6; EBI2 block: -9.3; CXCR6 inh: 52.1*; CCR6 antag: 19.1; APJ antag: 0.4

Results for CCN(CC)C(=O)C1=C(C)N(CCCOC)C(=O)C(CC(=O)NCc2cccs2)C1 (stereo not drawn) ?
HTR2A ag: -2.0; EBI2 block: -10.1; CXCR6 inh: 5.9

What do the screens show for `Fc1ccc(-c2ccc(Nc3cccc(F)c3)nn2)cc1`?
APJ ag: -0.8; HTR2A ag: -3.0; EBI2 block: 16.6; CXCR6 inh: -4.6; CCR6 antag: 2.7; APJ antag: 0.6

How did Cc1ccc(N/C(N)=N/c2nc(C)cc(N3CCCCC3)n2)c(C)c1 do in these assays?
APJ ag: 27.9*; HTR2A ag: -4.8; EBI2 block: -16.5; CXCR6 inh: 2.1; CCR6 antag: 3.0; APJ antag: -23.3

How did Nc1cccc2c1C(=O)N(C(=O)/C=C/c1cccc(Br)c1)C2=O do in these assays?
HTR2A ag: -0.4; EBI2 block: 2.5; CXCR6 inh: 37.6*; CCR6 antag: 64.0*

What do the screens show for `CN(C)c1ccc(C(=O)/C=C/c2ccccc2)cc1`?
APJ ag: -3.1; HTR2A ag: -2.8; EBI2 block: 76.0*; CXCR6 inh: 6.8; CCR6 antag: 21.2; APJ antag: 10.2

Results for C[C@H](NC(=O)COc1ccccc1)C(=O)OCC(=O)c1cc2ccccc2o1 ?
HTR2A ag: -11.4; EBI2 block: 21.5; CXCR6 inh: 48.0*; CCR6 antag: 76.0*

Results for Cc1[nH]n(-c2ccccc2)c(=O)c1N=Nc1c(O)cc(S(=O)(=O)N(C)C)c2ccccc12 ?
APJ ag: -9.6; HTR2A ag: 5.2; EBI2 block: -38.2; CXCR6 inh: 23.9; CCR6 antag: 68.1*; APJ antag: 30.2

How did COc1ccc(C(=O)/C=C/C(=O)N(CC(=O)NC2CCCCC2)Cc2ccccc2OC)c(O)c1 do in these assays?
HTR2A ag: 0.8; EBI2 block: 28.9; CXCR6 inh: 63.8*; CCR6 antag: 83.5*

How did CCS(=O)(=O)N1CCN(C(=O)COc2ccc(-c3ccccc3)cc2)CC1 do in these assays?
APJ ag: -4.3; HTR2A ag: -4.0; EBI2 block: 19.8; CXCR6 inh: -3.7; CCR6 antag: -5.9; APJ antag: -3.8

How did O=C(CSc1nc2c(oc3ccccc32)c(=O)n1CC1CCCO1)NCc1ccccc1 (stereo not drawn) do in these assays?
APJ ag: -1.6; HTR2A ag: 7.3; EBI2 block: 5.3; CXCR6 inh: 4.6; CCR6 antag: 6.0; APJ antag: 4.8

What do the screens show for `CC(C)(C)c1ccc(C(=O)NCC(=O)NCC(C)(C)N2CCOCC2)cc1`?
APJ ag: 5.3; HTR2A ag: -5.8; EBI2 block: -2.4; CXCR6 inh: 3.6; CCR6 antag: 4.9; APJ antag: 15.0

How did Cc1ccc(NC(=O)CSCC(=O)N(C)CC(=O)Nc2cccc3ccccc23)cc1 do in these assays?
APJ ag: 0.2; HTR2A ag: 3.6; EBI2 block: -11.2; CXCR6 inh: -3.4; CCR6 antag: -1.8; APJ antag: 5.3

Results for CN(C)c1nc(=NCc2cccs2)ss1 ?
HTR2A ag: -20.2; EBI2 block: 23.4; CXCR6 inh: 92.1*; CCR6 antag: 111.2*

What do the screens show for `CC[n+]1c(/C=C/c2ccc(N(C)C)cc2)ccc2ccccc21`?
HTR2A ag: -2.0; EBI2 block: 8.1; CXCR6 inh: 38.8; CCR6 antag: 54.7*

What do the screens show for `O=C(CN1C(=O)NC2(CCCC2)C1=O)Nc1nc2ccccc2[nH]1`?
APJ ag: -0.5; HTR2A ag: -3.5; EBI2 block: 4.1; CXCR6 inh: -9.7; CCR6 antag: 0.9; APJ antag: 10.3
